# According to publication PMC9052103 (RSC Advances, 2020):
# Read-outs that look alike come from different tables or passages of the source.
# Legend:
# [1] = system: E. cloacae ATCC BAA-1143; test: MIC, 96-well microtiter broth dilution; format: cell-based; settings: AmpC beta-lactamase expressing strain
# [2] = system: S. aureus ATCC BAA-41; test: MIC, 96-well microtiter broth dilution; format: cell-based; settings: for MIC S. aureus ATCC BAA-41: MRSA
# [3] = system: E. faecium ATCC 700221; test: MIC, 96-well microtiter broth dilution; format: cell-based; settings: for MIC E. faecium ATCC 700221: Vancomycin-resistant strain, Table 2
# [4] = system: E. faecalis ATCC 29212; test: MIC, 96-well microtiter broth dilution; format: cell-based
# [5] = system: S. aureus ATCC BAA-44; test: MIC, 96-well microtiter broth dilution; format: cell-based
# [6] = system: S. aureus ATCC 43300; test: MIC, 96-well microtiter broth dilution; format: cell-based; settings: for MIC S. aureus ATCC 43300: MRSA
# [7] = system: E. faecium ATCC 49624; test: MIC, 96-well microtiter broth dilution; format: cell-based
# [8] = target: T1, S. aureus FtsZ (Staphylococcus aureus, UniProt P0A031); test: Light-scattering assay of FtsZ polymerization; format: biochemical; settings: for Effect on FtsZ polymerization at a concentration gradient: 0.125–0.5 μg mL^−1; for Light scattering signal compared to control (FtsZ polymerization): same concentration, 0.125 μg mL^−1
# T1 sequence (P0A031 1-390): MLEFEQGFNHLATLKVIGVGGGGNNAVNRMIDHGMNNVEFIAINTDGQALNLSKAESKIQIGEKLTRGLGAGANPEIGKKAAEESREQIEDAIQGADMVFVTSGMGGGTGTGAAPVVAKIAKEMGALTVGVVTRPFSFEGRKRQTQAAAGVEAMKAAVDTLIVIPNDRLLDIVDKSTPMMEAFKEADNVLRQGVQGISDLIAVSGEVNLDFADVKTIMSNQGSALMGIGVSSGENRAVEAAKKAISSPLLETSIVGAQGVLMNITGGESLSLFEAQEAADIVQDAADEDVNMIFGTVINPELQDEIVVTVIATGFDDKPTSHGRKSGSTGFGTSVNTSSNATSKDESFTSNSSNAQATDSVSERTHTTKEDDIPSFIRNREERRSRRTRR
# How it was run: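 S. aureus FtsZ (4 μM) in 50 mM MOPS pH 6.5, preincubated 10 min at 25 °C with 1% DMSO vehicle or test compound. Baseline set after adding 50 mM KCl and 10 mM MgCl2. After 10 min, 1 mM GTP added. 90° light scattering (excitation/emission 600 nm) followed for 25 min, with blank background subtracted. Rate and extent of polymerization calculated. Triplicates.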
# [9] = system: S. aureus ATCC 29213; test: MIC, 96-well microtiter broth dilution; format: cell-based; settings: for MIC S. aureus ATCC 29213: Table 2; for MIC: Staphylococcus aureus
# [10] = system: S. epidermidis ATCC 12228; test: MIC, 96-well microtiter broth dilution; format: cell-based
# [11] = system: S. aureus ATCC BAA-1747; test: MIC, 96-well microtiter broth dilution; format: cell-based; settings: for MIC S. aureus ATCC BAA-1747: MRSA
# [12] = system: A. baumannii ATCC 19606; test: MIC, 96-well microtiter broth dilution; format: cell-based; settings: Multi-drug resistant strain
# [13] = system: B. subtilis 168; test: MIC, 96-well microtiter broth dilution; format: cell-based
# [14] = system: K. pneumoniae ATCC BAA-2470; test: MIC, 96-well microtiter broth dilution; format: cell-based; settings: NDM-1 expressing strain
# [15] = system: S. aureus ATCC BAA-1720; test: MIC, 96-well microtiter broth dilution; format: cell-based; settings: for MIC S. aureus ATCC BAA-1720: MRSA
# [16] = target: S. aureus FtsZ (SaFtsZ) (Staphylococcus aureus, UniProt P0A031); test: GTPase activity assay; format: biochemical
# How it was run: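 Phosphate-release kit assay: S. aureus FtsZ (7.3 μM) in assay buffer with 1% DMSO vehicle or varied concentrations of test compound. Reaction started with 200 μM GTP and run 30 min at room temperature. Colour reagent added for another 30 min to stop the reaction, and inorganic phosphate read at 620 nm. Triplicates.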
# [17] = system: Z-ring in B. subtilis; test: Visualization of Z-ring; format: cell-based; settings: 0.5 × MIC, 4 h
# How it was run: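 B. subtilis carrying IPTG-inducible GFP-FtsZ plasmid grown in LB with 30 μg mL−1 chloramphenicol at 37 °C with shaking; overnight culture diluted to 1% in LB with 40 μM IPTG plus test compound at 0.5 × MIC, 4 h at 37 °C. Cells fixed, resuspended in PBS, placed on 0.1% (w/v) poly-L-lysine-coated slides; imaged by confocal microscopy, 40× oil immersion.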
# [18] = system: mouse fibroblast cells (L929); test: CCK-8 cytotoxicity assay; format: cell-based; settings: L929, 48 h, read-out: IC50 L929
# How it was run: (§1)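 Cells seeded at 5000 per well and allowed to adhere overnight at 37 °C, then exposed to test compound for 48 h. CCK-8 reagent added for a further 3 h, with absorbance read at 450 nm. Triplicates.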
# [19] = system: E. coli ATCC 8739; test: MIC, 96-well microtiter broth dilution; format: cell-based; settings: Escherichia coli, ATCC8739, read-out: MIC E. coli ATCC 8739
# [20] = target: SaFtsZ (Staphylococcus aureus, UniProt P0A031); test: SaFtsZ binding affinity assay; design: species or system S. aureus
# How it was run: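 Fluorescence titration at 25 °C in 50 mM Tris–HCl pH 7.4, 50 mM KCl, 2 mM magnesium acetate. Test compound at 3.51 or 3.68 μM titrated with SaFtsZ in 0.4 μM steps (0.4–6.4 μM), equilibrating 2 min per step. Excitation 493 nm, emission 500–700 nm, buffer-titration background subtracted. Kd obtained by nonlinear fit to an independent-site model.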
# [21] = system: human bronchial epithelium cells (16HBE); test: CCK-8 cytotoxicity assay; format: cell-based; settings: 48 h, read-out: IC50 16HBE
# How it was run: as §1
# [22] = system: human renal tubular epithelial cells (HK-2); test: CCK-8 cytotoxicity assay; format: cell-based; settings: Epithelial cell, 48 h, read-out: IC50 HK-2
# How it was run: as §1
# [23] = system: MRSA strains; test: MIC, summary over MRSA strains; format: cell-based, S. aureus; settings: Staphylococcus aureus, read-out: MIC against MRSA
# [24] = system: S. aureus ATCC 29213; test: In vitro drug resistance development, serial passage; format: cell-based
# How it was run: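 Serial passage against S. aureus ATCC 29213: culture from the 0.5 × MIC well of the prior MIC plate diluted to 5 × 10^5 CFU mL−1 and exposed to a range of test compound concentrations. MIC read after 24 h at 37 °C. Cycle repeated 35 times. Ciprofloxacin, vancomycin and rifampin passaged in parallel.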
# [25] = system: E. coli ATCC 25922; test: MIC, 96-well microtiter broth dilution; format: cell-based
# [26] = system: P. aeruginosa ATCC BAA-2108; test: MIC, 96-well microtiter broth dilution; format: cell-based; settings: Multi-drug resistant strain
# [27] = system: E. coli ATCC BAA-2469; test: MIC, 96-well microtiter broth dilution; format: cell-based; settings: NDM-1 expressing strain
compound,measurement,setting,value
1-Methyl-2-((E)-4-(methylthio)styryl)-4-((Z)-(3-(3-(piperidin-1-yl)propyl)benzo[d]thiazol-2(3H)-ylidene)methyl)quinolin-1-ium iodide [Compound 4e3],MIC E. cloacae ATCC BAA-1143,[1],64 µg/mL
same,MIC S. aureus ATCC BAA-41,[2],16 µg/mL
same,MIC E. faecium ATCC 700221,[3],8 µg/mL
same,MIC E. faecalis ATCC 29212,[4],>64 µg/mL
same,MIC S. aureus ATCC BAA-44,[5],8 µg/mL
same,MIC S. aureus ATCC 43300,[6],8 µg/mL
same,MIC E. faecium ATCC 49624,[7],16 µg/mL
same,Effect on FtsZ polymerization at a concentration gradient,[8],did not show significant change
same,Light scattering signal compared to control (FtsZ polymerization),[8],almost no signal change
same,MIC S. aureus ATCC 29213,[9],8 µg/mL
same,MIC S. epidermidis ATCC 12228,[10],4 µg/mL
same,MIC S. aureus ATCC BAA-1747,[11],16 µg/mL
same,MIC A. baumannii ATCC 19606,[12],64 µg/mL
same,MIC B. subtilis 168,[13],8 µg/mL
same,MIC K. pneumoniae ATCC BAA-2470,[14],64 µg/mL
same,MIC S. aureus ATCC BAA-1720,[15],16 µg/mL
"CC1CCN(CCCN2/C(=C/c3cc[n+](C)c4ccccc34)Sc3ccccc32)CC1.[I-] [Compound 4b4, (Z)-1-Methyl-4-((3-(3-(4-methylpiperidin-1-yl)propyl)benzo[d]thiazol-2(3H)-ylidene)methyl)quinolin-1-ium iodide]",MIC,"[2]; Staphylococcus aureus, ATCCBAA41|MRSA, read-out: MIC S. aureus ATCC BAA-41",1 µg/mL
same,MIC,"[3]; Enterococcus faecium, ATCC700221",16 µg/mL
same,MIC,[3]; read-out: MIC against VRE,2 to 16 µg/mL
same,MIC,"[4]; Enterococcus faecalis, ATCC29212, read-out: MIC E. faecalis ATCC 29212",16 µg/mL
same,Effect on GTPase activity of SaFtsZ,[16],did not show any effect
same,Effect on Z-ring formation (GFP-FtsZ localization),[17],promoted the mislocalization of the FtsZ protein
same,MIC,"[6]; Staphylococcus aureus, ATCC43300|MRSA, read-out: MIC S. aureus ATCC 43300",8 µg/mL
same,IC50,[18],23.4 µg/mL
same,MIC,[19],2 µg/mL
same,Kd,[20],3.23 µM
same,MIC,"[7]; Enterococcus faecium, ATCC49624, read-out: MIC E. faecium ATCC 49624",8 µg/mL
same,IC50,[21],20.2 µg/mL
same,Effect on FtsZ polymerization at a concentration gradient,[8],enhance FtsZ polymerization in a dose-dependent manner
same,Light scattering signal compared to control (FtsZ polymerization),[8],significant increase in light scattering signal
same,IC50,[22],18.6 µg/mL
same,MIC,[23],1 to 8 µg/mL
same,MIC,[9]; ATCC29213,2 µg/mL
same,MIC,"[9]; ATCC29213, read-out: MIC S. aureus ATCC 29213",2 µg/mL
same,MIC,"[9]; ATCC29213, read-out: S. aureus ATCC 29213 (MIC)",2 µg/mL
same,MIC,"[10]; Staphylococcus epidermidis, ATCC12228, read-out: MIC S. epidermidis ATCC 12228",0.25 µg/mL
same,Increase of MIC after 35 passages,[24],8 fold
same,MIC,"[25]; Escherichia coli, ATCC25922, read-out: MIC E. coli ATCC 25922",2 µg/mL
same,MIC,"[11]; Staphylococcus aureus, ATCCBAA1747|MRSA, read-out: MIC S. aureus ATCC BAA-1747",4 µg/mL
same,MIC,"[15]; Staphylococcus aureus, ATCCBAA1720|MRSA, read-out: MIC S. aureus ATCC BAA-1720",8 µg/mL
2-((E)-4-(Dimethylamino)styryl)-1-methyl-4-((Z)-(3-(3-(piperidin-1-yl)propyl)benzo[d]thiazol-2(3H)-ylidene)methyl)quinolin-1-ium iodide [Compound 4e4],MIC E. cloacae ATCC BAA-1143,[1],64 µg/mL
same,MIC S. aureus ATCC BAA-41,[2],16 µg/mL
same,MIC E. faecium ATCC 700221,[3],4 µg/mL
same,MIC E. faecalis ATCC 29212,[4],32 µg/mL
same,MIC S. aureus ATCC BAA-44,[5],8 µg/mL
same,MIC S. aureus ATCC 43300,[6],8 µg/mL
same,MIC E. faecium ATCC 49624,[7],32 µg/mL
same,MIC S. aureus ATCC 29213,[9],16 µg/mL
same,MIC S. epidermidis ATCC 12228,[10],2 µg/mL
same,MIC P. aeruginosa ATCC BAA-2108,[26],64 µg/mL
same,MIC S. aureus ATCC BAA-1747,[11],16 µg/mL
same,MIC A. baumannii ATCC 19606,[12],>64 µg/mL
same,MIC E. coli ATCC BAA-2469,[27],8 µg/mL
same,MIC B. subtilis 168,[13],8 µg/mL
same,MIC S. aureus ATCC BAA-1720,[15],8 µg/mL
2-((E)-4-Hydroxystyryl)-1-methyl-4-((Z)-(3-(3-(piperidin-1-yl)propyl)benzo[d]thiazol-2(3H)-ylidene)methyl)quinolin-1-ium iodide [Compound 4e2],MIC E. cloacae ATCC BAA-1143,[1],>64 µg/mL
same,MIC S. aureus ATCC BAA-41,[2],16 µg/mL
same,MIC E. faecium ATCC 700221,[3],8 µg/mL
same,MIC E. faecalis ATCC 29212,[4],>64 µg/mL
same,MIC S. aureus ATCC BAA-44,[5],16 µg/mL
same,MIC S. aureus ATCC 43300,[6],8 µg/mL
same,MIC E. faecium ATCC 49624,[7],16 µg/mL
same,MIC S. aureus ATCC 29213,[9],16 µg/mL
same,MIC S. epidermidis ATCC 12228,[10],8 µg/mL
same,MIC E. coli ATCC 25922,[25],4 µg/mL
same,MIC P. aeruginosa ATCC BAA-2108,[26],64 µg/mL
same,MIC S. aureus ATCC BAA-1747,[11],32 µg/mL
same,MIC A. baumannii ATCC 19606,[12],>64 µg/mL
same,MIC E. coli ATCC BAA-2469,[27],8 µg/mL
same,MIC B. subtilis 168,[13],4 µg/mL
same,MIC K. pneumoniae ATCC BAA-2470,[14],64 µg/mL
same,MIC S. aureus ATCC BAA-1720,[15],16 µg/mL
